From ChEMBL document CHEMBL4428057, “Discovery, Synthesis, and Evaluation of 2,4-Diaminoquinazolines as a Novel Class of Pancreatic β-Cell-Protective Agents against Endoplasmic Reticulum (ER) Stress” (J Med Chem, 2016)
The source made the active and inactive calls. No cut-off for these calls is given here.

Assays:
[1] = test system: INS1; assay: Protection against tunicamycin induced endoplasmic reticulum stress in rat INS-1 cells assessed as increase in cell viability after 3 days by CellTiter-Glo assay relative to control; format: functional
How it was run: (§1)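 INS-1 cells at 3×10^3/well (384-well) co-treated with Tm 0.1 µg/mL and compound for 72 h; CellTiter-Glo ATP luminescence. Activity is % rescue, with Tm alone = 0% and DMSO without Tm = 100%. EC50 from ten 2-fold serial dilutions by curve fit; triplicate.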

[2] = test system: INS1; assay: Protection against tunicamycin induced endoplasmic reticulum stress in rat INS-1 cells assessed as increase in cell viability after 3 days by CellTiter-Glo assay; format: functional, cell-based; conditions: INS1, 72 h; how it was run: as §1
[3] = test system: INS1; assay: Protection against tunicamycin induced endoplasmic reticulum stress in rat INS-1 cells assessed as increase in cell viability at 30 uM after 72 hrs by CellTiter-Glo assay; format: functional, cell-based
[4] = test system: INS1; assay: Protection against tunicamycin induced endoplasmic reticulum stress in rat INS-1 cells assessed as increase in cell viability at 5 uM after 72 hrs by CellTiter-Glo assay; format: functional, cell-based

SMILES | %max [1] | EC50 [2] | Activity [3] | Activity [4]
OCC1CCCCN1c1nc(NCCc2cccc(F)c2)c2ccccc2n1 (racemic) | 57.3% | 1880 nM |  | 
Nc1nnc(Sc2cc(-n3cccc3)c(Cl)cc2[N+](=O)[O-])[nH]1 |  |  | Active | 
COc1ccc(CNc2nc(N3CCC[C@H]3CO)nc3ccccc23)cc1OC | 44.9% | 1850 nM |  | 
OC[C@@H]1CCCN1c1nc(NCCc2ccccc2Br)c2ccccc2n1 | 39% | 1880 nM |  | 
OC[C@@H]1CCCN1c1nc(NCCc2ccccc2)c2ccccc2n1 | 54.4% | 480 nM |  | 
COc1ccccc1CCNc1nc(N2CCC[C@H]2CO)nc2ccccc12 | 56.6% | 3560 nM |  | 
OC[C@@H]1CCCN1c1nc(NCCc2ccc(Cl)cc2)c2ccccc2n1 | 57.3% | 510 nM |  | 
OCC1CCCCN1c1nc(NCCc2ccccc2Cl)c2ccccc2n1 (racemic) | 51.4% | 470 nM |  | 
OCC1CCCCN1c1nc(NCCc2ccccc2F)c2ccccc2n1 (racemic) | 60.3% | 1460 nM |  | 
COc1ccc(CNc2nc(N3CCCCC3CO)nc3ccccc23)cc1OC (configuration not stated) | 69.4% | 3640 nM |  | 
COc1cccc(CCNc2nc(N3CCC[C@H]3CO)nc3ccccc23)c1 | 54.9% | 1510 nM |  | 
OCC1CCCCN1c1nc(NCCc2ccc(Br)cc2)c2ccccc2n1 (racemic) | 52.8% | 340 nM |  | 
OCC1CCCCN1c1nc(NCCc2cccc(Cl)c2)c2ccccc2n1 (racemic) | 46.2% | 790 nM |  | 
OCC1CCCCN1c1nc(NCCc2cccc(Br)c2)c2ccccc2n1 (racemic) | 51.7% | 770 nM |  | 
OCC1CCCCN1c1nc(NCCc2ccccc2)c2ccccc2n1 (racemic) | 55.7% | 360 nM |  | 
OCC1CCCCN1c1nc(NCCc2ccc(Cl)cc2)c2ccccc2n1 (racemic) | 57.6% | 170 nM |  | 
Cc1ccc(CCNc2nc(N3CCCCC3CO)nc3ccccc23)cc1 (racemic) | 33.6% | 140 nM |  | 
OC[C@@H]1CCCN1c1nc(NCCc2ccc(F)cc2)c2ccccc2n1 | 56.2% | 2130 nM |  | 

SMILES | %max [1] | EC50 [2] | Activity [3] | Activity [4]
OC[C@@H]1CCCN1c1nc(NCCc2ccc(Br)cc2)c2ccccc2n1 | 44.1% | 650 nM |  | 
Cc1ccc(CCNc2nc(N3CCC[C@H]3CO)nc3ccccc23)cc1 | 34.2% | 660 nM |  | 
COc1ccc(CNc2nc(N3CCCC[C@@H]3CO)nc3ccccc23)cc1 |  |  |  | Active
COc1ccccc1CCNc1nc(N2CCCCC2CO)nc2ccccc12 (racemic) | 46.9% | 1600 nM |  | 
COc1ccc(CCNc2nc(N3CCCCC3CO)nc3ccccc23)cc1 (racemic) | 58.6% | 310 nM |  | 
OCC1CCCCN1c1nc(NCc2ccccc2)c2ccccc2n1 (configuration not stated) | 56.4% | 230 nM |  | 
OC[C@@H]1CCCN1c1nc(NCCc2cccc(F)c2)c2ccccc2n1 | 51.3% | 1150 nM |  | 
OC[C@@H]1CCCN1c1nc(NCCc2cccc(Br)c2)c2ccccc2n1 | 53.2% | 780 nM |  | 
COc1ccc(CNc2nc(N3CCC[C@H]3CO)nc3ccccc23)cc1 | 57.2% | 4050 nM |  | 
COc1ccc(CNc2nc(N3CCCC[C@H]3CO)nc3ccccc23)cc1 |  |  |  | Active
COc1cccc(CCNc2nc(N3CCCCC3CO)nc3ccccc23)c1 (racemic) | 69.2% | 2590 nM |  | 
OCC1CCCCN1c1nc(NCCc2ccccc2Br)c2ccccc2n1 (racemic) | 44.2% | 1410 nM |  | 
OC[C@@H]1CCCN1c1nc(NCCc2cccc(Cl)c2)c2ccccc2n1 | 51.5% | 1050 nM |  | 
OCC1CCCCN1c1nc(NCCc2ccc(F)cc2)c2ccccc2n1 (racemic) | 47.5% | 310 nM |  | 
OCC1CCCCN1c1nc(NCc2ccc(Cl)cc2)c2ccccc2n1 (configuration not stated) | 54.7% | 210 nM |  | 
OC[C@@H]1CCCN1c1nc(NCCc2ccccc2F)c2ccccc2n1 | 52.5% | 1700 nM |  | 
OC[C@@H]1CCCN1c1nc(NCCc2ccccc2Cl)c2ccccc2n1 | 50.6% | 1440 nM |  | 
